Measured values published in ChEMBL document CHEMBL3861971, “Cinnamoyloxy-mammeisin Isolated from Geopropolis Attenuates Inflammatory Process by Inhibiting Cytokine Production: Involvement of MAPK, AP-1, and NF-κB” (J Nat Prod, 2016).
Calls of active or inactive are those of the source. No cut-off for these calls is given here.

What was measured:
[1] = molecular target: MAP kinase p38 (Mus musculus) (UniProt P47811+O08911+Q9WUI1+Q9Z1B7); test: Inhibition of MAPK p38 phosphorylation in peptidoglycan-stimulated mouse RAW264.7 cells at 6 uM pretreated for 30 mins followed by peptidoglycan stimulation for 15 mins by Western blot method; format: cell-based
How it was run: (§1)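 RAW 264.7 cells (2×10^6/well) pretreated with 6 µM 30 min before PG 5 µg/mL. Lysed with RIPA plus protease/phosphatase inhibitors after 15 min of stimulation. Phospho-ERK1/2, SAPK/JNK and p38 detected by Western blot with chemiluminescence. n = 3 or 4.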

[2] = tested on: Mus musculus; test: Antiinflammatory activity in specific pathogen-free C57BL/6 mouse assessed as reduction of mBSA-induced TNF-alpha release in joint cavity at 100 ug/kg, administered post 21 days of immunization subcutaneously for 30 mins prior mBSA challenge measured after 1.5 hrs by ELISA; format: functional
How it was run: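 Immunized mice (mBSA/Freund's adjuvant, boosts days 7 and 14) treated sc 30 min before day-21 ia mBSA 30 µg/joint. TNF-α in the joint measured by ELISA 1.5 h after challenge.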

[3] = tested on: Mus musculus; test: Antiinflammatory activity in specific pathogen-free C57BL/6 mouse assessed as reduction in carrageenan-induced CXCL2/MIP-2 release in peritoneal cavity at 300 ug/kg administered subcutaneously for 30 mins prior to carrageenan challenge measured after 3 hrs by ELISA; format: functional
How it was run: (§2)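 Mice (male C57BL/6 SPF) dosed sc in 1% DMSO/PBS 30 min ahead of ip carrageenan 500 µg/cavity. Peritoneal cavity sampled at 1.5 h for TNF-α and at 3 h for CXCL2/MIP-2. Levels measured by ELISA, expressed as pg/mL or pg/mg tissue.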

[4] = tested on: RAW264.7; test: Antiinflammatory activity in mouse RAW264.7 cells assessed as inhibition of LPS-stimulated TNFalpha production at 0.6 to 6 uM pretreated 30 mins prior to LPS challenge measured after 4 hrs by ELISA; format: functional, cell-based
How it was run: (§3)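 RAW 264.7 cells grown in RPMI/10% FBS, plated at 2×10^5/well overnight. Pretreated with 0.6, 2 or 6 µM 30 min before PG 5 µg/mL or LPS 10 ng/mL. Supernatant collected at 4 h for TNF-α and CXCL2/MIP-2 ELISA. Mean ± SEM, n = 3–5.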

[5] = tested on: RAW264.7; test: Inhibition of NFkappaB activation (unknown origin) expressed in mouse RAW264.7 cells at 0.6 to 6 uM pretreated for 30 mins followed by peptidoglycan challenge measured after 4 hrs by luciferase reporter gene assay; format: cell-based; conditions: Homo sapiens
How it was run: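 RAW 264.7 cells stably carrying an NF-κB-driven luciferase reporter, plated at 3×10^5/well overnight. Pretreated with 0.6–6 µM 30 min before PG 5 µg/mL. Lysed in Tris-NaCl-Tween buffer at 4 h, luciferin reagent added and luminescence read. n = 3–5.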

[6] = tested on: RAW264.7; test: Inhibition of JNK phosphorylation in peptidoglycan-stimulated mouse RAW264.7 cells at 6 uM pretreated for 30 mins followed by peptidoglycan stimulation for 15 mins by Western blot method; format: cell-based; how it was run: as §1
[7] = tested on: Mus musculus; test: Anti-inflammatory activity in specific pathogen-free C57BL/6 mouse assessed as inhibition of carrageenan-induced leukocyte rolling into mesenteric venules at 300 ug/kg administered subcutaneously for 30 mins prior to carrageenan challenge measured after 2 hrs for 10 mins by intravital microscopic analysis; format: functional
[8] = tested on: Mus musculus; test: Anti-inflammatory activity in specific pathogen-free C57BL/6 mouse assessed as reduction in carrageenan-induced TNF-alpha release in peritoneal cavity at 300 ug/kg administered subcutaneously for 30 mins prior to carrageenan challenge measured after 1.5 hrs by ELISA; format: functional; how it was run: as §2
[9] = tested on: RAW264.7; test: Antiinflammatory activity in mouse RAW264.7 cells assessed as inhibition of peptidoglycan-stimulated TNFalpha production at 0.6 to 6 uM pretreated 30 mins prior to peptidoglycan challenge measured after 4 hrs by ELISA; format: functional, cell-based; how it was run: as §3
[10] = tested on: Mus musculus; test: Antiinflammatory activity in specific pathogen-free C57BL/6 mouse assessed as inhibition of mBSA-induced neutrophil migration into joint cavity at 100 ug/kg, administered post 21 days of immunization subcutaneously for 30 mins prior to mBSA challenge measured after 6 hrs by cell counting method; format: functional
How it was run: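 C57BL/6 SPF males immunized sc with mBSA 500 µg in Complete Freund's adjuvant/PBS emulsion, boosted days 7 and 14 with Incomplete Freund's adjuvant plus mBSA. Compound given sc 30 min before ia mBSA 30 µg/joint on day 21. At 6 h joint cavity washed with PBS/EDTA, then total and differential leukocyte counts.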

[11] = tested on: Mus musculus; test: Antiinflammatory activity in specific pathogen-free C57BL/6 mouse assessed as reduction in mBSA-induced myeloperoxidase activity in joint cavity at 100 ug/kg administered post 21 days of immunization subcutaneously for 30 mins prior to mBSA challenge measured after 6 hrs by bioluminescence assay; format: functional
How it was run: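 mBSA-immunized C57BL/6 mice pretreated sc 30 min before ia mBSA 30 µg/joint. At 6 h, under anesthesia, mice given ip bioluminescent myeloperoxidase probe 100 mg/kg. Joints imaged on IVIS Spectrum, read out as radiance (p/sec/cm²/sr).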

[12] = molecular target: Transcription factor Jun (Mus musculus) (UniProt P05627); test: Inhibition of c-jun phosphorylation in peptidoglycan-stimulated mouse RAW264.7 cells at 6 uM pretreated for 30 mins followed by peptidoglycan stimulation for 30 mins by immunofluorescence method
Sequence of Transcription factor Jun (Mus musculus) (P05627 whole entry): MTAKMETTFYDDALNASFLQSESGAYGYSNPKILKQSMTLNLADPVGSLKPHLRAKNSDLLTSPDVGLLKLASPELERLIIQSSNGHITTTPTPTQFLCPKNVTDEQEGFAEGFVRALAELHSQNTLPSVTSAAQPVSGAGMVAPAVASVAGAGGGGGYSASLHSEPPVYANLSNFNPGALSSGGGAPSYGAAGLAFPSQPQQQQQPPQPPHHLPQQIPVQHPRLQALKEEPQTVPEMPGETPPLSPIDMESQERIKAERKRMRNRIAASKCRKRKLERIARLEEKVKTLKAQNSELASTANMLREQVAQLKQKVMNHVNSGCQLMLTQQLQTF

[13] = molecular target: Mitogen-activated protein kinase 1 and 3 (ERK2 and ERK1) (Mus musculus) (UniProt P63085+Q63844); test: Inhibition of ERK1/2 phosphorylation in peptidoglycan-stimulated mouse RAW264.7 cells at 6 uM pretreated for 30 mins followed by peptidoglycan stimulation for 15 mins by Western blot method; format: cell-based; how it was run: as §1
Sequence of Mitogen-activated protein kinase 1 and 3 (ERK2 and ERK1) (Mus musculus) (P63085 whole entry, looked up): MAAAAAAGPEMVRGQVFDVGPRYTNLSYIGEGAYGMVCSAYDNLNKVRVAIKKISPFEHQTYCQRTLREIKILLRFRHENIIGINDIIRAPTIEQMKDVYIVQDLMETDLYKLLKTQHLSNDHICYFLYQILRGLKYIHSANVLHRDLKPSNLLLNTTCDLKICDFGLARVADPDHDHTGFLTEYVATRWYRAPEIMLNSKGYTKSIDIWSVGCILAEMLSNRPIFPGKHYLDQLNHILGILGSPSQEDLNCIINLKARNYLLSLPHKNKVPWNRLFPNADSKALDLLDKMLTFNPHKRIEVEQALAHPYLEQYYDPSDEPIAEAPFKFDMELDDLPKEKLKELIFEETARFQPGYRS
Sequence of Mitogen-activated protein kinase 1 and 3 (ERK2 and ERK1) (Mus musculus) (Q63844 whole entry, looked up): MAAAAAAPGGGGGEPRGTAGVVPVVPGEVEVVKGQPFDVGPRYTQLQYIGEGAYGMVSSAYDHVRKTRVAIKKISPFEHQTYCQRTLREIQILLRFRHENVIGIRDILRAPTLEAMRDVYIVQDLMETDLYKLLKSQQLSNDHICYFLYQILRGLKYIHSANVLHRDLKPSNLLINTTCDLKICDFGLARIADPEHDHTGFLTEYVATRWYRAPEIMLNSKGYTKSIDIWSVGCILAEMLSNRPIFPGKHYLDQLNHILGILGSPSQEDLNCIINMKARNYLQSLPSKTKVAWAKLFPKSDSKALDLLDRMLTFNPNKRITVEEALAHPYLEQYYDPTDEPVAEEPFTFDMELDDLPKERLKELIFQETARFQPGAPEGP

[14] = species on record: Mus musculus; test: Cytotoxicity against mouse RAW264.7 cells assessed as induction of apoptosis at 6 uM measured after 4 hrs by Annexin V-FTIC/propidium iodide staining-based flow cytometric analysis; format: toxicity, cell-based; conditions: raw264.7, 4 h
How it was run: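 RAW 264.7 cells (2×10^6/well, overnight) exposed to 6 µM for 4 h, then washed into annexin buffer. Stained with annexin V-FITC (1:50, 4 °C, 20 min) and then PI (1:100). Analysed by flow cytometry, about 10 000 gated events. Three to four separate experiments.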

[15] = tested on: Mus musculus; test: Antiinflammatory activity in specific pathogen-free C57BL/6 mouse assessed as inhibition of carrageenan-induced neutrophil migration into peritoneal cavity at 300 ug/kg, administered subcutaneously for 30 mins prior to carrageenan challenge measured after 4 hrs using Neubauer chamber by optical microscopic analysis; format: functional
How it was run: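 Male C57BL/6 SPF mice (20–22 g) pretreated sc (vehicle 1% DMSO in PBS), 30 min before ip carrageenan 500 µg/cavity. Peritoneal neutrophils determined 4 h later. Differential count of 100 cells by optical microscopy (100×). Expressed as neutrophils per cavity.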

[16] = tested on: RAW264.7; test: Antiinflammatory activity in mouse RAW264.7 cells assessed as inhibition of LPS-stimulated CXCL2/MIP-2 release at 0.6 to 6 uM pretreated 30 mins prior to LPS challenge measured after 4 hrs by ELISA; format: functional, cell-based; how it was run: as §3
[17] = tested on: RAW264.7; test: Antiinflammatory activity in mouse RAW264.7 cells assessed as inhibition of peptidoglycan-stimulated CXCL2/MIP-2 release at 0.6 to 6 uM pretreated 30 mins prior to peptidoglycan challenge measured after 4 hrs by ELISA; format: functional, cell-based; how it was run: as §3
[18] = species on record: Mus musculus; test: Cytotoxicity against mouse RAW264.7 cells at 6 uM measured after 4 hrs by MTT assay; format: toxicity, cell-based; conditions: raw264.7, 4 h
How it was run: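 RAW 264.7 cells (2×10^5/well, overnight) exposed to 6 µM for 4 h. MTT 1 mg/mL in RPMI added for 2 h. Formazan taken up in absolute ethanol and absorbance read at 540 nm.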

[19] = tested on: Mus musculus; test: Antiinflammatory activity in specific pathogen-free C57BL/6 mouse assessed as inhibition of carrageenan-induced leukocyte adhesion in mesenteric venules at 300 ug/kg administered subcutaneously for 30 mins prior to carrageenan challenge measured after 4 hrs by intravital microscopy; format: functional

With `CC(C)=CCc1c(O)c(C(=O)CC(C)COC(=O)/C=C/c2ccccc2)c(O)c2c(-c3ccccc3)cc(=O)oc12` (centres undefined) the inhibition [1] was “Active”, the Activity [2] was “Active” and the Activity [3] was “Active”. The inhibition [4] was “Active”, the inhibition [5] was “Active” and the inhibition [6] was “Active”. For the same compound, the inhibition [7] was “Active”, the Activity [8] was “Active” and the inhibition [9] was “Active”. The inhibition [10] was “Active”, the Activity [11] was “Active” and the inhibition [12] was “Active”. The inhibition [13] was “Active”, the Activity [14] was “Non-Toxic” and the inhibition [15] was “Active”. For the same compound, the inhibition [16] was “Active”, the inhibition [17] was “Active” and the Activity [18] was “Non-Toxic”. For the same compound, the inhibition [19] was “Active”.
